In one series the test system is Crohn's disease. The settings on record: cited from earlier work.
Series [1] has as its system patients with biologic‐resistant CD. Description: Phase 2a trial: Crohn's disease activity index. Type of series: in vivo, human. The settings on record: 10 + 15 ng/kg/min groups pooled, mean ± SD. An outline of the steps:
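Patients (n = 24) were randomized 1:1:1 in blocks of three to placebo or 10 or 15 ng/kg/min test compound, infused 8 h/day for 7 days alongside ongoing biologic. Doctors scored CDAI by questionnaire at baseline and at 4, 6, 8, 16 and 24 weeks. Response was a drop of ≥50 points; remission was CDAI ≤150. Changes are mean ± SD, compared by t-test/ANOVA and, over 0–24 weeks, by a mixed-effects model.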

Series [2] has the same test system. Briefly: CRP, fecal calprotectin and FIT. In kind it is in vivo, human. The settings on record: CRP at 2, 4, 8 weeks; fecal calprotectin and FIT at 1 week; data not shown. An outline of the steps: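 Adults with biologic-resistant CD at 16 Japanese centres were randomized 1:1:1 to placebo or 10 or 15 ng/kg/min of test compound, infused 8 h/day for 7 days from the day of biologic dosing. CRP was measured at 2, 4 and 8 weeks. Stool was collected before dosing and on day 8 for fecal calprotectin (fluorescence enzyme immunoassay) and FIT by a commercial lab. Groups were compared by t-test and ANOVA with Fisher's test.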

The nature of series [3]: Plasma concentration of adrenomedullin. In kind it is in vivo. The settings on record: human, intravenous. Put shortly:
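Blood was drawn before and at 4, 8 and 10 h after the start of the 8-h infusion (10 or 15 ng/kg/min) on days 1 and 7, and at 4 and 8 weeks. Test compound was measured by automated ELISA. Cmax and Tmax were read directly from the data; AUC was computed over 0–10 h. Values are mean ± SD.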

In series [4] the test system is patients with biologic‐resistant CD. Briefly: Safety evaluation: adverse events, vital signs. In kind it is in vivo, human. Put shortly:
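All 24 patients, hospitalized for the 7-day infusion of placebo or 10 or 15 ng/kg/min test compound (8 h/day), were assessed for AEs and SAEs throughout the study. Vital signs, blood and urine tests and 12-lead ECG were taken at set times after dosing, with screening within 2 weeks before therapy. Patients with systolic BP <90 mmHg or pulse <45 bpm were excluded.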

Series [5] in a line: Trough level of infliximab. Type of series: in vivo, human. The settings on record: CD patients; 4 and 8 weeks vs day 1. An outline of the steps:
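Serum was collected immediately before each biologic dose. Infliximab trough levels were measured by ELISA at a contract lab in patients given placebo or 10 or 15 ng/kg/min test compound, infused 8 h/day for 7 days starting on the day of biologic dosing; changes were assessed at 8 weeks.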

As for Infliximab, the “Annual risk of loss of infliximab response” value in the series with Crohn's disease was 13 % per patient‐year.

On to `CC[C@H](C)[C@H](NC(=O)[C@H](CCC(N)=O)NC(=O)[C@H](Cc1c[nH]cn1)NC(=O)[C@H](C)NC(=O)[C@H](CC(C)C)NC(=O)[C@H](CCCCN)NC(=O)[C@H](CCC(N)=O)NC(=O)[C@@H](NC(=O)[C@@H](NC(=O)[C@@H]1CSSC[C@H](NC(=O)CNC(=O)[C@H](Cc2ccccc2)NC(=O)[C@H](CO)NC(=O)[C@H](CCCNC(=N)N)NC(=O)[C@H](CC(C)C)NC(=O)CNC(=O)[C@H](CCC(N)=O)NC(=O)[C@H](Cc2ccccc2)NC(=O)[C@H](CC(N)=O)NC(=O)[C@H](CC(N)=O)NC(=O)[C@H](CCSC)NC(=O)[C@H](CO)NC(=O)[C@H](CCC(N)=O)NC(=O)[C@H](CCCNC(=N)N)NC(=O)[C@@H](N)Cc2ccc(O)cc2)C(=O)N[C@@H](CCCNC(=N)N)C(=O)N[C@@H](Cc2ccccc2)C(=O)NCC(=O)N[C@@H]([C@@H](C)O)C(=O)N1)[C@@H](C)O)C(C)C)C(=O)N[C@@H](Cc1ccc(O)cc1)C(=O)N[C@@H](CCC(N)=O)C(=O)N[C@@H](Cc1ccccc1)C(=O)N[C@H](C(=O)N[C@@H](CC(=O)O)C(=O)N[C@@H](CCCCN)C(=O)N[C@@H](CC(=O)O)C(=O)N[C@@H](CCCCN)C(=O)N[C@@H](CC(=O)O)C(=O)N[C@@H](CC(N)=O)C(=O)N[C@H](C(=O)N[C@@H](C)C(=O)N1CCC[C@H]1C(=O)N[C@@H](CCCNC(=N)N)C(=O)N[C@@H](CO)C(=O)N[C@@H](CCCCN)C(=O)N[C@H](C(=O)N[C@@H](CO)C(=O)N1CCC[C@H]1C(=O)N[C@@H](CCC(N)=O)C(=O)NCC(=O)N[C@@H](Cc1ccc(O)cc1)C(N)=O)[C@@H](C)CC)C(C)C)[C@@H](C)O` [Adrenomedullin], for which the “Changes in CDAI” value in series [1] (4 weeks, n = 16) is −71 ± 83. Moreover, the “Changes in CDAI” value in series [1] (6 weeks, n = 14) is −72 ± 67. In series [1] (8 weeks, n = 15), the “Changes in CDAI (primary endpoint)” value is listed as −81 ± 73. For the same molecule, the “Changes in CDAI” value in series [1] (16 weeks, n = 10) was −61 ± 51. Also, the “Changes in CDAI” value in series [1] (24 weeks, n = 9) is −81 ± 46. In addition, in series [2], the “Changes in CRP levels, fecal calprotectin and FIT versus placebo” value is “no differences”. Moreover, in series [3] (10 ng/kg/min), the AUC(0-t) came out at 0.247 ± 0.06 ng·h/mL. In series [3] (15 ng/kg/min), this molecule registered an area under the curve AUC(0-t) of 0.441 ± 0.245 ng·h/mL and a Cmax of 0.0653 ± 0.043 ng/mL. In series [4] (10 ng/kg/min, 8 patients), the “Any adverse events, patients (%)” value is recorded as 7 (88%); the Deaths is listed as 0; the “Decrease in body weight, patients (%)” value is given as 0; the “Dehydration, patients (%)” value is given as 0. In series [4] (10 ng/kg/min, 8 patients), the “Dizziness, patients (%)” value is 1 (13%); the “Fever up, patients (%)” value is on record as 0; the “Flushing, patients (%)” value is on record as 1 (13%); the “Head discomfort, patients (%)” value is given as 0. Also, in series [4] (10 ng/kg/min, 8 patients), the “Headache, patients (%)” value was 3 (38%); the “Increase in transaminase level, patients (%)” value turned out to be 0; the “Lumbago, patients (%)” value is 0; the “Moderate to severe adverse events, patients (%)” value was 1 (13%). In series [4] (10 ng/kg/min, 8 patients), the “Nasopharyngitis, patients (%)” value was 1 (13%); the “Palpitation, patients (%)” value is given as 1 (13%); the “Rash, patients (%)” value is given as 1 (13%); the “Right bundle branch block, patients (%)” value is recorded as 0. Besides, in series [4] (10 ng/kg/min, 8 patients), the “Serious adverse events, patients (%)” value was 0 and the “Vomiting, patients (%)” value stood at 0. In series [4] (15 ng/kg/min, 8 patients), the “Any adverse events, patients (%)” value is recorded as 8 (100%); the Deaths is on record as 0; the “Decrease in body weight, patients (%)” value came to 0; the “Dehydration, patients (%)” value is 1 (13%). Also, in series [4] (15 ng/kg/min, 8 patients), the “Dizziness, patients (%)” value is 0; the “Fever up, patients (%)” value is on record as 3 (38%); the “Flushing, patients (%)” value is listed as 1 (13%); the “Head discomfort, patients (%)” value was 1 (13%). In series [4] (15 ng/kg/min, 8 patients), the “Headache, patients (%)” value is recorded as 7 (88%); the “Increase in transaminase level, patients (%)” value is on record as 1 (13%); the “Lumbago, patients (%)” value was 0; the “Moderate to severe adverse events, patients (%)” value is 3 (38%). Besides, in series [4] (15 ng/kg/min, 8 patients), the “Nasopharyngitis, patients (%)” value was 2 (25%); the “Palpitation, patients (%)” value is listed as 2 (25%); the “Rash, patients (%)” value is 1 (13%); the “Right bundle branch block, patients (%)” value is 1 (13%). The “Vomiting, patients (%)” value in series [4] (15 ng/kg/min, 8 patients) is given as 1 (13%). In addition, the “Changes in blood pressure and pulse rate” value in series [4] (all groups, throughout the drug administration period, data not shown) is recorded as “did not observe any statistically significant changes”. The “Trough levels of biologics (infliximab, adalimumab) after AM administration” value in series [5] is “did not change”.

As usually defined, the AUC(0-t) is exposure summed from dosing to a finite time, without extrapolation to infinity. In general, Cmax refers to the highest concentration seen after dosing.

The record behind these values is paper PMC9796011 (Journal of Gastroenterology and Hepatology, 2022).
